Assays:
[1] = AUC ( 0 to infinity) in type 2 diabetic mellitus human at 270 mg, po administered as single dose; type: ADME, organism-based; design: time infinity, route oral, dose 270 mg; conditions: in vivo
Procedure, shortened: (§1)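 Type 2 diabetic subjects each received a single oral dose. Plasma drug levels were followed over time. Parameters were derived by noncompartmental analysis and reported as geometric means with CV%. CL/F is apparent total clearance and Vz/F is apparent terminal-phase volume.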

[2] = Apparent volume of distribution in type 2 diabetic mellitus human at 270 mg, po administered as single dose; type: ADME, organism-based; conditions: in vivo, read-out: Vz/F; procedure, shortened: as §1
[3] = Apparent clearance in type 2 diabetic mellitus human at 270 mg, po administered as single dose; type: ADME, organism-based; conditions: in vivo; procedure, shortened: as §1
[4] = Apparent clearance in type 2 diabetic mellitus human at 1080 mg, po administered as single dose; type: ADME, organism-based; conditions: in vivo; procedure, shortened: as §1
[5] = Half life in type 2 diabetic mellitus human at 1080 mg, po administered as single dose; type: ADME, organism-based; conditions: in vivo; procedure, shortened: as §1
[6] = Apparent volume of distribution in type 2 diabetic mellitus human at 540 mg, po administered as single dose; type: ADME, organism-based; conditions: in vivo, read-out: Vz/F; procedure, shortened: as §1
[7] = Drug metabolism in mouse hepatocytes assessed as demethylation by LC-MS/MS analysis; type: ADME, cell-based, Hepatocyte
[8] = Apparent volume of distribution in type 2 diabetic mellitus human at 1080 mg, po administered as single dose; type: ADME, organism-based; conditions: in vivo, read-out: Vz/F; procedure, shortened: as §1
[9] = Drug metabolism in dog urine assessed as metabolite formation by LC-MS/MS analysis; type: ADME, tissue-based, Canis lupus familiaris
[10] = Tmax in type 2 diabetic mellitus human at 270 mg, po administered as single dose; type: ADME, organism-based; conditions: in vivo
Procedure, shortened: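 Single oral dose given to type 2 diabetic subjects; plasma drug levels followed over time. Cmax, Tmax, terminal half-life, AUC(0−∞), CL/F and Vz/F obtained by noncompartmental analysis and reported as geometric means with CV%.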

[11] = Half life in type 2 diabetic mellitus human at 270 mg, po administered as single dose; type: ADME, organism-based; conditions: in vivo; procedure, shortened: as §1
[12] = AUC in hyperglycemic Balb/c mouse plasma at 5 mg/kg measured upto 60 mins; type: ADME, organism-based; design: dose 5 mg/kg, time <=60
[13] = Drug metabolism in dog plasma assessed as conjugation with glucuronide metabolite formation by LC-MS/MS analysis; type: ADME, cell-free, Canis lupus familiaris
[14] = AUC ( 0 to infinity) in type 2 diabetic mellitus human at 540 mg, po administered as single dose; type: ADME, organism-based; design: route oral, time infinity, dose 540 mg; conditions: in vivo; procedure, shortened: as §1
[15] = Apparent clearance in type 2 diabetic mellitus human at 540 mg, po administered as single dose; type: ADME, organism-based; conditions: in vivo; procedure, shortened: as §1
[16] = Drug metabolism in rat hepatocytes assessed as O-dealkylation by measuring 4-((2,3-dihydrospiro[indene-1,4'-piperidine]-1'-yl)methyl)benzoic acid metabolite formation by LC-MS/MS analysis; type: ADME, cell-based, Hepatocyte
[17] = Clearance in mouse plasma at 10 mg/kg, po or 1 mg/kg, iv by LC/MS/MS analysis; type: ADME, organism-based
Procedure, shortened: (§2)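 Dosing was oral and intravenous in mice, rats or beagle dogs. Blood was drawn at set time points into EDTA and processed to plasma. Plasma was assayed by LC/MS/MS. Clearance, Cmax and terminal half-life were derived by noncompartmental analysis.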

[18] = Oral bioavailability in rat at 10 mg/kg by LC/MS/MS analysis; type: ADME, organism-based; conditions: in vivo
Procedure, shortened: (§3)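 Mice, rats and beagle dogs dosed; blood drawn at set times into EDTA, processed to plasma and assayed by LC/MS/MS. Parameters (clearance, Vdss, terminal half-life, Cmax, Tmax, oral bioavailability) derived by noncompartmental analysis.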

[19] = Elimination half-life in rat plasma at 10 mg/kg, po or 3 mg/kg, iv by LC/MS/MS analysis; conditions: read-out: beta t1/2 (converted)
[20] = Drug metabolism in dog plasma assessed as O-dealkylation metabolite formation by LC-MS/MS analysis; type: ADME, cell-free, Canis lupus familiaris
[21] = Tmax in mouse at 10 mg/kg, po or 1 mg/kg, iv by LC/MS/MS analysis; type: ADME, organism-based; conditions: in vivo; procedure, shortened: as §3
[22] = Elimination half-life in mouse plasma at 10 mg/kg, po or 1 mg/kg, iv by LC/MS/MS analysis; conditions: read-out: beta t1/2 (converted)
[23] = Cmax in mouse plasma at 10 mg/kg, po or 1 mg/kg, iv by LC/MS/MS analysis; type: ADME, organism-based; design: dose 10 mg/kg; procedure, shortened: as §2
[24] = Clearance in dog plasma at 5 mg/kg, po or 1 mg/kg, iv by LC/MS/MS analysis; type: ADME, organism-based, Canis lupus familiaris; procedure, shortened: as §2
[25] = Oral bioavailability in dog at 5 mg/kg by LC/MS/MS analysis; type: ADME, organism-based, Canis lupus familiaris; conditions: in vivo; procedure, shortened: as §3
[26] = Half-life in rat at 10 mg/kg, po or 3 mg/kg, iv by LC/MS/MS analysis; type: ADME, organism-based; conditions: in vivo; procedure, shortened: as §3
[27] = Drug metabolism in mouse hepatocytes assessed as O-dealkylation by measuring 4-((2,3-dihydrospiro[indene-1,4'-piperidine]-1'-yl)methyl)benzoic acid metabolite formation by LC-MS/MS analysis; type: ADME, cell-based, Hepatocyte
[28] = Tmax in dog at 5 mg/kg, po or 1 mg/kg, iv by LC/MS/MS analysis; type: ADME, organism-based, Canis lupus familiaris; conditions: in vivo; procedure, shortened: as §3
[29] = Cmax in dog plasma at 5 mg/kg, po or 1 mg/kg, iv by LC/MS/MS analysis; type: ADME, organism-based, Canis lupus familiaris; design: dose 5 mg/kg; procedure, shortened: as §2
[30] = Elimination half-life in dog plasma at 5 mg/kg, po or 1 mg/kg, iv by LC/MS/MS analysis; type: ADME, organism-based, Canis lupus familiaris; procedure, shortened: as §2
[31] = Volume of distribution at steady state in rat at 10 mg/kg, po or 3 mg/kg, iv by LC/MS/MS analysis; type: ADME, organism-based; conditions: in vivo, read-out: Vdss; procedure, shortened: as §3
[32] = Volume of distribution at steady state in mouse at 10 mg/kg, po or 1 mg/kg, iv by LC/MS/MS analysis; type: ADME, organism-based; conditions: in vivo, read-out: Vdss; procedure, shortened: as §3
[33] = Drug metabolism in rat hepatocytes assessed as oxidation by LC-MS/MS analysis; type: ADME, cell-based, Hepatocyte
[34] = Drug distribution in C57BL/6 mouse skeletal muscle at 3 microg/kg, iv administered as single dose observed at 20 to 40 mins by LC-MS/MS analysis; type: ADME, organism-based, Skeletal muscle tissue; conditions: in vivo, 0.003 mg/kg, time 20-40 min, dose 3 µg/kg
Procedure, shortened: (§4)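 Tracer microdose study in fed male C57BL/6 mice: single 3 μg/kg IV dose in 25% HP-BCD. Mice were killed by cervical dislocation, and spleen, ascending colon, skeletal muscle and plasma were sampled at 20 and 40 min.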

[35] = Drug distribution in C57BL/6 mouse plasma at 3 microg/kg, iv administered as single dose observed at 20 to 40 mins by LC-MS/MS analysis; type: ADME, organism-based; conditions: in vivo, 0.003 mg/kg, time 20-40 min, dose 3 µg/kg; procedure, shortened: as §4
[36] = AUC in hyperglycemic Balb/c mouse plasma at 3.67 mg/kg measured upto 60 mins; type: ADME, organism-based; design: dose 3.67 mg/kg, time <=60
[37] = AUC in hyperglycemic Balb/c mouse plasma at […] measured upto 60 mins; type: ADME, organism-based

`CC#C[C@@H](CC(=O)O)c1ccc(OCc2ccc(CN3CCCc4cccc(OC)c43)s2)cc1` gave an AUC(0-inf) [1] of 19400 ng·h/mL, a Vd/F [2] of 244 L and a CL/F [3] of 232 mL/min. It also gave a CL/F [4] of 185 mL/min, a half-life [5] of 22.4 h and a Vd/F [6] of 273 L. The Drug metabolism [7] was “Metabolite_Detected”, the Vd/F [8] was 358 L and the Drug metabolism [9] was “Metabolite_Notdetected”. For the same molecule, the Tmax [10] was 2.75 h, the half-life [11] was 12.1 h and the AUC at 1 h [12] was 4930 ng·h/mL. For the same molecule, the Drug metabolism [13] was “Metabolite_Detected”, the AUC(0-inf) [14] was 41400 ng·h/mL and the CL/F [15] was 217 mL/min.
With `CC#C[C@@H](CC(=O)O)c1ccc(OCc2ccc(CN3CCC4(C=Cc5ccccc54)CC3)cc2)cc1` [LY2881835] the Drug metabolism [16] was “Metabolite_Detected”, the clearance [17] was 20.4 mL/min/kg and the bioavailability [18] was 71%. The half-life [19] was 2 h, the Drug metabolism [20] was “Metabolite_Detected” and the Tmax [21] was 0.5 h. For the same molecule, the half-life [22] was 2 h, the Cmax [23] was 1100 ng/mL and the clearance [24] was 4.9 mL/min/kg. The bioavailability [25] was 74%, the half-life [26] was 2.1 h and the Drug metabolism [27] was “Metabolite_Detected”. The Tmax [28] was 3 h, the Cmax [29] was 2860 ng/mL and the half-life [30] was 5.05 h. For the same molecule, the Vd [31] was 0.4 L/kg and the Vd [32] was 1.4 L/kg.
For `CC#C[C@@H](CC(=O)O)c1ccc(OCc2ccc(CN3CCC4(CCc5ccccc54)CC3)s2)cc1`, the Drug metabolism [33] was “Metabolite_Detected”.
In the case of `CC#C[C@@H](CC(=O)O)c1ccc(OCc2ccc(CN3CCC4(C=Cc5ccccc54)CC3)s2)cc1`, the Drug uptake [34] is reported as “Active”, the Drug uptake [35] is reported as “Active” and the AUC at 1 h [36] is reported as 1060 ng·h/mL.
Molecule `CC#C[C@@H](CC(=O)O)c1ccc(OCc2ccc(CN3CCC4(CC3)CN(C)c3ccccc34)cc2)cc1` has an AUC at 1 h [37] of 1030 ng·h/mL.

Reference: ChEMBL document CHEMBL4765234 (J Med Chem, 2016)
